Sampled rows, rich in hits. Any-hit rate of the full collection: about 3.7%.
KCNQ1 act: potentiates or activates the human KCNQ1 potassium channel; CHO-K1 KCNQ1, thallium flux FluxOR fluorescence; hits give high values; P51787; AID 2648; 310,000 compounds, 0.35% hits; B-score at 10 µM;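 active means fluorescence ratio B-score, a plate-corrected score, at least three library SD, with initial intensity B-score within 5 SD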
Target sequence (P51787 whole entry, looked up): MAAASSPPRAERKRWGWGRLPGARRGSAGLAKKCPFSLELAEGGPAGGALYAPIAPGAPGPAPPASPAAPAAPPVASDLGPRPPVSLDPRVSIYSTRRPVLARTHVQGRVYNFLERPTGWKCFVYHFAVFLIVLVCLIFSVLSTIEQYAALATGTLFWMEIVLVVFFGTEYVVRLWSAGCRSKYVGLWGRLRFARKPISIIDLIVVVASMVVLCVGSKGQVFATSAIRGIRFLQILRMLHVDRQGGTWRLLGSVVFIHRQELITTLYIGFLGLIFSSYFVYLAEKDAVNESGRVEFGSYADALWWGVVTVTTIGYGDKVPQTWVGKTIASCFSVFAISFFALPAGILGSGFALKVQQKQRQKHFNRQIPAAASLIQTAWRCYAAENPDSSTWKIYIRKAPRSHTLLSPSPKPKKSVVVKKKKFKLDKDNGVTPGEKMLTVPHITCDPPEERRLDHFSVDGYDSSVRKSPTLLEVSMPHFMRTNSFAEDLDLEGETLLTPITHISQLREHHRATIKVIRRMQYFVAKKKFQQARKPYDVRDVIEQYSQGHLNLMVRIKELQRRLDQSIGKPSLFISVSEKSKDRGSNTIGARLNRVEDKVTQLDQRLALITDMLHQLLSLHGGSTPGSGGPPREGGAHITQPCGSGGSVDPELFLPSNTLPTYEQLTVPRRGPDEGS
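System: Stable KCNQ1 CHO-K1 line | Incubation: 90 min dye loading and 20 min compound exposure, both at room temperature | Measure: Ratio B score | Medium: Assay buffer for compound exposure, DMSO matched across wells | Compound dosing: Single-concentration screen | Probe or stimulus: K+/Tl+ depolarizing stimulus | Measured by: Kinetic FluxOR fluorescence, 10 s baseline plus 110 s post-stimulus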
KCNK3 block: human KCNK3 channel inhibition, primary screen. CHO-KCNK3 thallium flux, FluxOR fluorescence; hits give low values. B-score at 10 µM. 340,000 compounds, 0.84% hits. AID 602410;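 active means B-score under library mean minus 4 SD, starting fluorescence ratio at most library mean plus 5 SD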;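 further: more negative B-score means stronger inhibition of thallium flux through KCNK3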
Kir21 inh: inhibitors of mouse Kir2.1 inward-rectifier potassium channel. P35561. HEK293-Kir2.1, FluxOR thallium flux fluorescence; hits give low values. B-score at 10 µM. 310,000 compounds, 0.85% hits;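 active means fluorescence ratio B-score at or below minus 3 SD of library scores, with starting-brightness B-score within 2 SD, cut at about -4.2 in these data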;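 further: channel flux triggered by added potassium and thallium sulfate stimulus; B-score of peak minus minimum fluorescence over baseline after thallium stimulus; more negative B-score means stronger Kir2.1 block with less thallium influx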
hERG protect: compounds protecting human hERG from proarrhythmic drug block; CHO-hERG, FluxOR thallium flux, dofetilide IC70 present; Q12809; activation (rescue from dofetilide block), less the hit threshold, % at 10 µM; AID 1511; 310,000 compounds, 0.51% hits;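 active means activation above the mean of controls blocked by dofetilide plus 5 SD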;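 further: thallium influx through hERG after potassium depolarization seen as dye fluorescence rise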
KCNQ1 inh: blocks the human KCNQ1 potassium channel; P51787; CHO-K1 KCNQ1, FluxOR thallium flux fluorescence; hits give high values; B-score at 10 µM; 310,000 compounds, 1.3% hits; AID 2642;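 active means compounds whose thallium flux B-score, printed positive for inhibition, exceeds three library SD while starting fluorescence stays within three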;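 further: channel opened by potassium depolarization with thallium stimulus after 20 min compound exposure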
KCNK9 block: blocks the human KCNK9 two-pore domain potassium channel. 310,000 compounds, 1.2% hits. AID 488922. B-score at 10 µM. Q9NPC2. HEK293 KCNK9, FluxOR thallium flux fluorescence; hits give low values;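 active means ratio B-score over 3 SD below the library mean, with starting fluorescence within 5 SD of its mean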;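 further: negative B-score means less thallium flux so channel inhibition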
KCNK9 inh conf: confirmation of human KCNK9 potassium channel inhibitors | shares compounds with KCNK9 block | HEK293 KCNK9 cells, FluxOR thallium flux fluorescence | inhibition, % at 10 µM | 4,900 compounds, 43% hits | AID 492992;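 active means thallium signal inhibited by more than 5 SD of the compound-free buffer control wells, on both duplicate plates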;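 further: 0% = assay buffer control wells without compound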
Kir21 sel: selectivity of KCNK9 modulators against mouse Kir2.1. shares compounds with KCNK9 block. Kir2.1 cells, FluxOR thallium flux fluorescence. 4,900 compounds, 4% hits. inhibition, % at 10 µM;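 active means thallium signal drop more than 5 SD beyond the mean of the no-compound control wells, seen in both duplicate plates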;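 further: signal is fluorescence rise after thallium addition divided by baseline fluorescence; plate controls were assay buffer only for no effect and full block by chlorpromazine control for full effect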
KCNK9 uninduced: second counter-screen for KCNK9 modulators: effect in non-induced cells | inhibition, % at 10 µM | non-induced KCNK9-HEK293, FluxOR thallium flux | 4,900 compounds, 40% hits | shares compounds with KCNK9 block;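 active means thallium signal drop beyond 5 SD of the untreated control mean, on both duplicate plates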;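 further: plate controls were buffer only IC0 wells for no effect and SID17386958 at its maximal inhibitory level for full effect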
KCNK3 confirm: human KCNK3 channel inhibition, confirmation assay; shares compounds with KCNK3 block; CHO-KCNK3 thallium flux, FluxOR fluorescence; 0% buffer, 100% carvedilol maximal block; ratio percent of control, % at 10 µM; 2,400 compounds, 99% hits;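 active means ratio percent of control, averaged over triplicates, above buffer control mean plus 5 SD, cut at about 64% in these data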;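 further: ratio is the fluorescence rise from min to max over baseline after thallium stimulus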
KCNK3 noninduced: KCNK3 inhibitor counter-screen hit in non-induced cells. 2,400 compounds, 40% hits. non-induced KCNK3 parental cells, FluxOR thallium flux; hits give low values. AID 651747. shares compounds with KCNK3 block. thallium flux ratio (lower = more inhibition) at 10 µM;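 active means thallium flux ratio, averaged over three wells, more than 5 SD below the buffer control mean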;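 further: host cells are CHO cells without KCNK3 induction; ratio is peak minus trough fluorescence over baseline then normalized to buffer controls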
The depositor's hits bear a star; i = inactive; . = no result given.

SMILES | KCNQ1 act | KCNK3 block | Kir21 inh | hERG protect | KCNQ1 inh | KCNK9 block | KCNK9 inh conf | Kir21 sel | KCNK9 uninduced | KCNK3 confirm | KCNK3 noninduced
Fc1ccc(C(c2nnnn2CCc2ccccc2)N2CCCc3ccccc32)cc1 (stereo not drawn) | i | -9.1* | -0.01 | -5 | i | -8.3* | 34%* | i | 36%* | 93* | 0.14*
CCC(C)(C)n1nnnc1CN(Cc1ccc(Cl)cc1)Cc1ccco1 | i | i | -5.1* | -16 | i | -11* | 54%* | i | 40%* | 126* | 0.16*
COc1ccc(OCC2CCCN(Cc3nc(CC4CC4)no3)C2)cc1 (stereo not drawn) | i | i | 0.15 | -4 | i | i | . | . | . | . | .
CCOC(=O)c1ccc(N2C(=O)c3n[nH]c(-c4ccco4)c3C2c2ccc([N+](=O)[O-])cc2)cc1 (stereo not drawn) | i | -9.8* | -0.01 | -5 | i | -8.3* | 56%* | i | 42%* | 138* | 0.11*
Oc1ccc(N=Nc2n[nH]c(-c3ccccc3)n2)cc1 | i | i | 0.79 | -7 | i | i | . | . | . | . | .
CC(=O)c1c(C)[nH]c(C(=O)OCC(=O)Nc2ccc(Cl)c(S(=O)(=O)N(C)C)c2)c1C | i | i | 0.02 | -6 | i | i | . | . | . | . | .
Clc1ccc(OCCCN2CCc3ccccc3C2)c(Br)c1 | i | i | -0.06 | -18 | i | i | . | . | . | . | .
CCN1CC2=C(OC(N)=C(C#N)C2c2cccs2)/C(=C\c2cccs2)C1 (stereo not drawn) | i | i | -0.47 | -8 | i | -8.7* | 28%* | i | 26%* | 130* | 0.12*
COc1ccccc1N(CC(=O)N/N=C/c1ccc(OCC(=O)NCc2ccco2)cc1)S(=O)(=O)c1ccc(C)cc1 | i | i | -0.72 | -12 | i | i | . | . | . | . | .
COc1ccccc1C(=O)Nc1cccc(NC(=O)c2ccccc2C)c1 | i | -12* | 0.76 | -15 | i | -9.1* | 54%* | i | 30%* | 84* | i
COc1ccccc1C1CCN(c2cc(O)ccc2[N+](=O)[O-])CC1 | i | -10* | -0.04 | -13 | 11* | -11* | 55%* | i | 44%* | 111* | i
COc1cccc(NC(=O)c2ccccc2)c1 | . | i | . | . | . | . | . | . | . | . | .
C=CCOc1c(CCC)cc(CCC)cc1C(N)=O | i | -9.8* | -2.8 | -13 | i | -9.4* | 60%* | i | 32%* | 119* | 0.15*
COc1cc(OC)cc(C(=O)N[C@H](C(=O)OCc2cc(=O)oc3cc(C)ccc23)C(C)C)c1 | i | i | -0.92 | -9 | i | i | . | . | . | . | .
COC(=O)c1ccccc1SC(CC(=O)c1ccccc1)c1ccc(F)cc1 (stereo not drawn) | i | i | 0.71 | -13 | i | -13* | 49%* | i | 56%* | 114* | i
Fc1ccc(C(c2nnnn2C2CCCC2)N2CCc3ccccc32)cc1 (stereo not drawn) | i | -9.3* | -0.24 | -12 | i | -9.5* | 38%* | i | 46%* | 107* | i
CC1(C)CC(=O)c2c(O)cc(OCC(=O)Nc3ccc(S(N)(=O)=O)cc3)cc2O1 | i | i | -0.01 | -5 | i | i | . | . | . | . | .
NCCCC(=O)N1c2ccccc2Sc2ccc(Cl)cc21 | i | i | -1.8 | -3 | i | i | . | . | . | . | .
O=C1Nc2cc(C(=O)NCCCN3CCOCC3)ccc2S/C1=C/c1cccc(Cl)c1 | i | i | 1.4 | -21 | i | i | . | . | . | . | .
CC(=O)N1C(=O)c2cccc3cccc(c23)C(=O)N1C(C)=O | i | . | 0.35 | -1 | i | i | . | . | . | . | .
O=C(c1ccc(Cl)cc1)c1cccc(O)c1 | . | i | . | . | . | . | . | . | . | . | .
CCN(CC)C(=O)COc1ccc(-c2ccccc2)cc1 | i | -10* | 0.45 | -3 | i | -9.8* | 41%* | i | i | 84* | i
Cc1ccccc1OCC(=O)Nc1ccccc1N1CCC(C)CC1 | i | -10* | 0.17 | -8 | i | -12* | 44%* | 31%* | 38%* | 111* | i
CCC(C)(C)n1nnnc1C(c1ccccc1OC)N1CCN(C(=O)c2ccco2)CC1 (stereo not drawn) | i | -13* | 3.3 | -4 | i | -14* | 68%* | i | 36%* | 106* | i
CCOc1ccc(Cn2c(=O)oc3ccccc32)cc1 | i | i | 1.6 | -2 | i | i | . | . | . | . | .
SMILES | KCNQ1 act | KCNK3 block | Kir21 inh | hERG protect | KCNQ1 inh | KCNK9 block | KCNK9 inh conf | Kir21 sel | KCNK9 uninduced | KCNK3 confirm | KCNK3 noninduced
CCOC(=O)C1=C(CSc2nc(CC)c(C)cc2C#N)OC(N)=C(C#N)C1c1ccc(OC)cc1 (stereo not drawn) | i | -9.2* | 0.86 | -9 | i | -9.7* | 54%* | i | 45%* | 112* | 0.15*
COc1ccc(C(=O)c2coc3c2C(=O)C(=O)c2ccccc2-3)cc1 | i | -8.9* | -0.39 | -14 | i | -21* | 78%* | i | 46%* | 108* | 0.15*
Cc1ccc(CNC(=O)c2ccc(Cn3cc(-c4ccc(C)cc4)nc3-c3ccncc3)cc2)cc1 | i | i | 0.26 | -9 | i | i | . | . | . | . | .
Cc1[nH]n(-c2ccc(Cl)cc2)c(=O)c1C(=O)c1ccccc1 | i | i | 0.97 | -8 | i | i | . | . | . | . | .
COc1cccc(CNC(=S)Nc2ccc(Cl)cc2C)c1 | i | i | -0.64 | -2 | i | i | . | . | . | . | .
Cc1cccc(OCC(=O)Nc2ccccc2N2CCCCC2)c1 | i | -9.9* | -0.49 | -10 | i | -9.9* | 77%* | i | 47%* | 98* | i
O=C(Nc1ccc(Cl)cn1)c1ccccc1SCc1ccccc1 | i | -11* | 0.11 | -6 | i | -15* | 78%* | i | 47%* | 128* | 0.15*
CCOc1ccccc1NC(=O)CN(C)S(=O)(=O)c1ccc(OC)c(C)c1 | i | i | -1.3 | -1 | i | -15* | 50%* | i | i | 95* | i

Bioassay records deposited in PubChem BioAssay by Johns Hopkins Ion Channel Center.
